# Published values collected from several papers.
# Each line is one published result; the experiments were not run side by side.
# Organism: Escherichia coli
# Observed: microbial growth
Compound,technique,strain,time,MIC
Cc1[nH]c(C(=O)Nc2ccc(C(=O)NCC(=O)O)cc2N2CC[C@@H](N)C2)c(Cl)c1Cl.Cl,broth dilution,ATCC25922,,> 32 µg/mL
O=C(C=Cc1ccc(O)c(O)c1)Oc1ccccc1,broth dilution,ATCC25922,,8 µg/mL
Cl.N[C@H]1CCN(c2cc(C(=O)NCC(=O)O)ccc2NC(=O)c2cc(Br)c(Br)[nH]2)C1,broth dilution,ATCC25922,,> 32 µg/mL
O=C(O)c1cn(C2CC2)c2cc(N3CCNCC3)c(F)cc2c1=O,,MTCC739,24 h,32 µg/mL
Cc1ccccc1NC(=O)C=Cc1ccc(O)c(O)c1,broth dilution,ATCC25922,,4 µg/mL
C[C@@H](O)[C@H]1C(=O)N2C(C(=O)O)=C(S[C@@H]3CN[C@H](C(=O)Nc4cccc(C(=O)O)c4)C3)[C@H](C)[C@H]12,broth dilution,,,≤ 0.125 µg/mL
O=C(C=Cc1ccc(O)c(O)c1)OCCc1ccccc1,broth dilution,ATCC25922,,32 µg/mL
Cc1nn(-c2ccccc2)c2c1C(c1ccc(N(C)C)cc1)N(C(=O)c1ccncc1)N2 (centres unmarked),,MTCC739,24 h,> 100 µg/mL
CC(O)CSc1nnc(-c2ccccc2)n1-c1ccccc1 (centres unmarked),,,,11000 µg/mL
C[C@@H](O)[C@H]1C(=O)N2C(C(=O)O)=C(S[C@@H]3CN[C@H](C(=O)N(C)C)C3)[C@H](C)[C@H]12,broth dilution,ATCC25922,20 h,< 0.5 µg/mL
CC(C)(C)OC(=O)N[C@@H]1CCN(c2cc(C(=O)NCC(=O)O)ccc2NC(=O)c2cc(Br)c(Br)[nH]2)C1,broth dilution,ATCC25922,,> 32 µg/mL
CC1(C)S[C@@H]2[C@H](NC(=O)[C@H](N)c3ccccc3)C(=O)N2[C@H]1C(=O)O,,,24 h,5 to 10 µM
Cl.O=C(O)CNC(=O)c1ccc(NC(=O)c2cc(Br)c(Br)[nH]2)c(N2CCNCC2)c1,broth dilution,ATCC25922,,> 32 µg/mL
NCC[C@H](O)C(=O)N[C@@H]1C[C@H](N)[C@@H](O[C@H]2O[C@H](CN)[C@@H](O)[C@H](O)[C@H]2O)[C@H](O)[C@H]1O[C@H]1O[C@H](CO)[C@@H](O)[C@H](N)[C@H]1O,broth dilution,,,≤ 1 µg/mL
CC(O)CSc1nnc(-c2cc3ccccc3o2)n1-c1ccccc1 (centres unmarked),,,,10000 µg/mL
Cc1nn(-c2ccccc2)c2c1C(c1c[nH]c3ccccc13)N(C(=O)c1ccncc1)N2 (centres unmarked),,MTCC739,24 h,> 100 µg/mL
C[C@@H](O)[C@H]1C(=O)N2C(C(=O)O)=C(S[C@@H]3CN[C@H](C(=O)N(C)C)C3)[C@H](C)[C@H]12,broth dilution,,,≤ 0.06 µg/mL
CC(C)(C)OC(=O)N1CCN(c2cc(C(=O)NCC(=O)O)ccc2NC(=O)c2cc(Br)c(Br)[nH]2)CC1,broth dilution,ATCC25922,,> 32 µg/mL
O=C(C=Cc1ccc(O)c(O)c1)Oc1cccc2cccnc12,broth dilution,ATCC25922,,4 µg/mL
CO/N=C(\C(=O)N[C@@H]1C(=O)N2C(C(=O)O)=C(CSc3nc(=O)c(O)nn3C)CS[C@H]12)c1csc(N)n1,broth dilution,,,≤ 0.5 µg/mL
